This passage reports inhibition results from ChEMBL document CHEMBL1153722, “Design, synthesis, and characterization of peptide-based rab geranylgeranyl transferase inhibitors” (J Med Chem, 2009).

Square brackets hold non-standard residues; d marks the D form. Peptide text beside a SMILES is read from it. * marks the point of attachment. Hydrocinnamoyl = O=C(CCc1ccccc1)*; Palmitoyl = CCCCCCCCCCCCCCCC(=O)*; Undecanoyl = CCCCCCCCCCC(=O)*; pGlu = O=C1CC[C@@H](C(=O)O)N1; Nicotinoyl = O=C(c1cccnc1)*; Ac6c = NC1(C(=O)O)CCCCC1; Cbz = O=C(OCc1ccccc1)*

The experiment is filed under the species Rattus norvegicus. Kind of experiment: Inhibition of rat recombinant Rab geranylgeranyltransferase at 100 uM in presence of canine Rab7 and rat REP1 NBD-FPP based continuous fluorimetric assay. A digest of the protocol: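 Continuous fluorometric assay in 96/384-well format: 3 μM Rab7, 3 μM REP1, 9 μM NBD-FPP and 400 nM RabGGTase, with or without inhibitor. […] IC50 was calculated from three independent measurements.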
Take `COC(=O)[C@H](Cc1ccc(O)cc1)NC(=O)CNC(=O)[C@H](Cc1c[nH]cn1)NC(=O)OCc1ccccc1` (Cbz-His-Gly-Tyr-OMe): the inhibition – broadly, the change of the read-out against control, counted positive when it falls – was determined as 70%. Regarding `O=C(CNC(=O)[C@H](Cc1ccc(O)cc1)NC(=O)c1coc(-c2ccccc2)n1)N[C@@H](Cc1ccc(O)cc1)C(=O)O`, the inhibition is 58%.

Consider `O=C(/C=C/c1ccc(F)cc1)N[C@@H](CO)C(=O)N[C@@H](Cc1ccccc1)C(=O)N[C@@H](CO)C(=O)Nc1ccc(N2CCOCC2)cc1`, for which the inhibition stood at 79%. For the compound `CCCCCCCCCCCCCC(=O)OC[C@H](NC(=O)[C@@H](NC(=O)[C@H](CCCCNC(=O)c1coc(-c2ccccc2)n1)NC(=O)c1coc(-c2ccccc2)n1)[C@H](C)O)C(=O)O`, the inhibition was 54%.

With `C[C@H](NC(=O)[C@@H](NC(=O)c1ccc(-c2ccccc2)cc1)[C@@H](C)O)C(=O)N[C@@H](CCC(=O)O)C(=O)OCCCCO`, the inhibition is 101%. In the case of `COC(=O)[C@H](CC(C)C)NC(=O)[C@H](COC(C)(C)C)NC(=O)[C@H](Cc1ccccc1)NC(=O)/C=C/c1ccc(F)cc1`, the inhibition amounted to 57%.

For the compound `O=C(CNC(=O)[C@H](Cc1c[nH]cn1)NC(=O)c1coc(-c2ccccc2)n1)N[C@@H](Cc1ccc(O)cc1)C(=O)O`, the inhibition is 99%.

Regarding `O=C(CNC(=O)[C@H](Cc1ccc(O)cc1)NC(=O)c1coc(-c2ccccc2)n1)N[C@@H](Cc1ccccc1)C(=O)O`, the inhibition was 65%.

In the case of `COC(=O)[C@H](CO)NC(=O)CNC(=O)[C@H](Cc1ccccc1)NC(=O)c1coc(-c2ccccc2)n1`, the inhibition worked out at 115%.

`NC(=O)CC[C@H](NC(=O)[C@H](Cc1ccccc1)NC(=O)CNC(=O)CCc1ccccc1)C(=O)NNc1ccccc1`: the inhibition was found to be 75%. As for `CC[C@H](C)[C@H](NC(=O)[C@H](Cc1ccccc1)NC(=O)c1cccnc1)C(=O)N[C@@H](CCCNC(=N)N)C(=O)O` (Nicotinoyl-Phe-Ile-Arg-OH), the inhibition came to 119%. In the case of `O=C(N[C@@H](CO)C(=O)N[C@@H](Cc1ccccc1)C(=O)N[C@@H](CO)C(=O)O)C(Br)C(Br)c1ccc(F)cc1` (stereo partly drawn) it was 92%; in that of `CCCCCCCCCCCOc1ccc(C(=O)N[C@@H](Cc2ccc(O)cc2)C(=O)N[C@@H](Cc2ccc(O)cc2)C(=O)N[C@@H](Cc2ccc(O)cc2)C(=O)OC)cc1`, 102%; in that of `O=C(CNC(=O)[C@H](Cc1cn(C(c2ccccc2)(c2ccccc2)c2ccccc2)cn1)NC(=O)c1coc(-c2ccccc2)n1)N[C@@H](Cc1cn(C(c2ccccc2)(c2ccccc2)c2ccccc2)cn1)C(=O)O`, 95%. In the case of `CCCCCc1ccc(CCC(=O)N[C@H](Cc2cnc[nH]2)C(=O)N[C@@H](Cc2ccc(O)cc2)C(=O)N[C@@H](Cc2ccccc2)C(=O)O)cc1`, the inhibition worked out at 10%.

For `COC(=O)[C@H](CO)NC(=O)CNC(=O)[C@H](CO)NC(=O)/C=C/c1ccc(F)cc1`, the inhibition turned out to be 63%. Then `CCCCCCCCCCC(=O)N[C@@H](Cc1ccc(O)cc1)C(=O)N[C@@H](Cc1cnc[nH]1)C(=O)N[C@@H](Cc1ccc(O)cc1)C(=O)O` (Undecanoyl-Tyr-His-Tyr-OH), with 90%. Turning to `CC(C)(C)Oc1ccc(C[C@H](NC(=O)CNC(=O)[C@H](Cc2cn(C(c3ccccc3)(c3ccccc3)c3ccccc3)cn2)NC(=O)c2coc(-c3ccccc3)n2)C(=O)O)cc1`, the inhibition is 80%. Regarding `CCCCCCCCCCCCCCCCNC(=O)[C@H](Cc1ccc(O)cc1)NC(=O)CNC(=O)[C@H](Cc1ccc(O)cc1)NC(=O)c1ccc(F)cc1`, the inhibition stood at 89%. On to `NC(=O)[C@H](CO)NC(=O)CNC(=O)[C@H](CO)NC(=O)CCc1ccccc1` (Hydrocinnamoyl-Ser-Gly-Ser-NH2), for which the inhibition was 85%. Then `C=CCOC(=O)[C@H](Cc1cn(C(c2ccccc2)(c2ccccc2)c2ccccc2)cn1)NC(=O)[C@H](Cc1ccccc1)NC(=O)CNC(=O)c1coc(-c2ccccc2)n1`, with 55%; and `O=C(N[C@@H](CO)C1=N[C@H](C(=O)O)CO1)c1coc(-c2ccccc2)n1`, with 93%. In the case of `CC(C)C[C@H](NC(=O)[C@H](COC(C)(C)C)NC(=O)[C@H](Cc1ccccc1)NC(=O)CCc1ccccc1)C(=O)O`, the inhibition turned out to be 88%. Take `CCCCCCCCCCC(=O)N[C@@H](Cc1ccc(O)cc1)C(=O)N[C@@H](Cc1cnc[nH]1)C(=O)N[C@@H](Cc1ccc(O)cc1)C(=O)NCCCn1ccnc1`: the inhibition was determined as 32%.

As to `O=C(CNC(=O)[C@H](Cc1c[nH]cn1)NC(=O)OCc1ccccc1)N[C@@H](Cc1ccc(O)cc1)C(=O)Nc1nccs1`, the inhibition turned out to be 82%. With `CCCCCCCCCCC(=O)N[C@@H](Cc1ccc(O)cc1)C(=O)N[C@@H](Cc1c[nH]cn1)C(=O)N[C@@H](Cc1c[nH]cn1)C(=O)O` (Undecanoyl-Tyr-His-His-OH), the inhibition came out at 64%. As for `COC(=O)[C@H](CC(C)C)NC(=O)[C@H](CO)NC(=O)[C@H](Cc1ccccc1)NC(=O)c1ccc(-c2ccccc2)cc1`, the inhibition came to 94%. For the compound `O=C(CNC(=O)c1coc(-c2ccccc2)n1)N[C@@H](Cc1cn(C(c2ccccc2)(c2ccccc2)c2ccccc2)cn1)C(=O)N[C@@H](Cc1cn(C(c2ccccc2)(c2ccccc2)c2ccccc2)cn1)C(=O)O`, the inhibition worked out at 91%. Turning to `CCCCCCCCCCC(=O)N[C@@H](Cc1c[nH]cn1)C(=O)N[C@@H](Cc1c[nH]cn1)C(=O)N[C@@H](CO)C(=O)OC` (Undecanoyl-His-His-Ser-OMe), the inhibition is 77%. `CC(C)CCNC(=O)[C@H](Cc1ccccc1)NC(=O)[C@H](CC(C)C)NC(=O)[C@@H]1CCCN1C(=O)/C=C/c1ccccc1`: the inhibition came out at 104%. `CCCCCCCCCCCCCCCC(=O)N[C@@H](Cc1ccc(O)cc1)C(=O)N[C@@H](Cc1ccc(O)cc1)C(=O)N[C@@H](Cc1ccc(O)cc1)C(=O)OC` (Palmitoyl-Tyr-Tyr-Tyr-OMe): the inhibition came to 49%. In the case of `CCCCCCCCCCCCCCCC(=O)N[C@@H](Cc1ccc(O)cc1)C(=O)N[C@@H](Cc1ccc(O)cc1)C(=O)N[C@@H](Cc1ccc(O)cc1)C(=O)O` (Palmitoyl-Tyr-Tyr-Tyr-OH) it was 93%; in that of `C[C@@H](O)[C@H](NC(=O)C(Br)C(Br)c1ccccc1)C(=O)N[C@@H](Cc1ccccc1)C(=O)N[C@@H](CCC(N)=O)C(=O)Nc1nccs1` (stereo partly drawn), 93%. In the case of `CCCCCCCCCCCC(=O)N[C@@H](Cc1c[nH]cn1)C(=O)N[C@@H](Cc1c[nH]cn1)C(=O)N[C@@H](CO)C(=O)NCC(O)CO` (stereo partly drawn) it was 63%; in that of `CCCCCCCCCCC(=O)N[C@@H](Cc1c[nH]cn1)C(=O)N[C@@H](Cc1ccccc1)C(=O)N[C@@H](Cc1ccc(O)cc1)C(N)=O` (Undecanoyl-His-Phe-Tyr-NH2), 45%.

Turning to `O=C(N[C@H](Cc1cnc[nH]1)C(=O)N[C@@H](Cc1ccc(O)cc1)C(=O)N[C@@H](Cc1ccccc1)C(=O)O)OCc1ccc(OCc2ccccc2)cc1`, the inhibition was determined as 47%.

Consider `CC(C)CCNC(=O)[C@H](Cc1ccccc1)NC(=O)[C@H](Cc1ccccc1)NC(=O)[C@H](CC(C)C)NC(=O)/C=C/c1ccccc1`, for which the inhibition was 92%. `C[C@@H](O)[C@H](NC(=O)C(Br)C(Br)c1ccccc1)C(=O)N[C@@H](Cc1ccccc1)C(=O)N[C@@H](CCC(N)=O)C(=O)OCCCCO` (stereo partly drawn): the inhibition was determined as 60%. As for `CCCCCCCCCCCCCC(=O)N[C@@H](Cc1ccc(O)cc1)C(=O)N[C@@H](Cc1ccc(O)cc1)C(=O)N[C@@H](Cc1ccc(O)cc1)C(=O)Nc1ccc(N2CCOCC2)cc1`, the inhibition is 94%. On to `O=C(CCNC(=O)[C@H](Cc1c[nH]cn1)NC(=O)OCc1ccccc1)N[C@@H](Cc1ccc(O)cc1)C(=O)Nc1nccs1`, for which the inhibition stood at 73%. As for `CCCCCCCCCCCC(=O)N[C@@H](Cc1c[nH]cn1)C(=O)N[C@@H](Cc1c[nH]cn1)C(=O)N[C@@H](CO)C(=O)Nc1ccccc1N`, the inhibition was 88%. Turning to `C[C@H](NC(=O)CCc1ccccc1)C(=O)N[C@@H](Cc1ccccc1)C(=O)N[C@@H](CCC(N)=O)C(=O)OCCCCO`, the inhibition turned out to be 44%. Regarding `CC[C@H](C)[C@H](NC(=O)c1ccc(-c2ccccc2)cc1)C(=O)N[C@@H](C(=O)N[C@@H](CCC(N)=O)C(=O)N1CCCCC1)C(C)C`, the inhibition was found to be 100%. Turning to `CCCCCCCCCCC(=O)N[C@@H](Cc1ccc(O)cc1)C(=O)N[C@@H](Cc1c[nH]cn1)C(=O)N[C@@H](Cc1c[nH]cn1)C(=O)Nc1ccccc1N`, the inhibition came out at 87%. As for `CC(C)C[C@H](NC(=O)[C@H](COC(C)(C)C)NC(=O)[C@H](Cc1ccccc1)NC(=O)c1ccc(-c2ccccc2)cc1)C(N)=O`, the inhibition was 48%.

Take `CCCCCCCCCCC(=O)N[C@@H](Cc1ccc(O)cc1)C(=O)N[C@@H](Cc1c[nH]cn1)C(=O)N[C@@H](Cc1c[nH]cn1)C(=O)OC` (Undecanoyl-Tyr-His-His-OMe): the inhibition stood at 32%. As to `CCCCCCCCCCCOc1ccc(C(=O)N[C@@H](Cc2ccc(O)cc2)C(=O)N[C@@H](Cc2ccc(O)cc2)C(=O)N[C@@H](Cc2ccc(O)cc2)C(=O)OCCCl)cc1`, the inhibition amounted to 107%. Take `O=C(CNC(=O)c1coc(-c2ccccc2)n1)NCC(=O)N[C@@H](Cc1cn(C(c2ccccc2)(c2ccccc2)c2ccccc2)cn1)C(=O)Nc1ccc(F)cc1F`: the inhibition amounted to 6%. `C[C@@H](O)[C@H](NC(=O)/C=C/c1ccccc1)C(=O)N[C@@H](Cc1ccccc1)C(=O)N[C@@H](CCC(N)=O)C(=O)NC1CCCCC1`: the inhibition came to 75%. For the compound `CC(C)(C)Oc1ccc(C[C@H](NC(=O)c2coc(-c3ccccc3)n2)C(=O)NCC(=O)N[C@@H](Cc2cn(C(c3ccccc3)(c3ccccc3)c3ccccc3)cn2)C(=O)O)cc1`, the inhibition came out at 94%. On to `COC(=O)C1(NC(=O)[C@H](CCCCN)NC(=O)[C@H](CC(C)C)NC(=O)[C@@H]2CCC(=O)N2)CCCCC1` ([pGlu]LK[Ac6c]-OMe), for which the inhibition is 98%. With `CCCCCCCCCCCC(=O)N[C@@H](Cc1ccc(O)cc1)C(=O)N[C@@H](Cc1c[nH]cn1)C(=O)N[C@@H](Cc1c[nH]cn1)C(=O)N(C)CCc1ccccn1`, the inhibition came out at 54%. In the case of `CCCCCCCCCCCOc1ccc(C(=O)N[C@@H](Cc2c[nH]cn2)C(=O)N[C@@H](Cc2ccc(O)cc2)C(=O)N[C@@H](Cc2ccccc2)C(=O)N(C)OC)cc1` it was 65%.
